Reference: ChEMBL document CHEMBL4400523, “Synthesis of novel pyrido[1,2-c]pyrimidine derivatives with rigidized tryptamine moiety as potential SSRI and 5-HT1A receptor ligands” (Eur J Med Chem, 2019)

How the values were obtained:
Mus musculus [1] = experiment: Induction of hypothermia in CD-1 mouse assessed as change in body temperature at 20 mg/kg, ip measured after 120 mins by thermometric method; type: functional, organism-based
Method in brief: (§1)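 Male CD-1 mice (23–40 g), 6–8 per dose, given compound ip in 10% aqueous DMSO (10 mL/kg). Rectal temperature was read by thermometer 30, 60, 90 and 120 min after dosing. Results are expressed as change from basal temperature at experiment start. Analysis by Dunnett's test.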

Mus musculus [2] = experiment: Induction of hypothermia in CD-1 mouse assessed as change in body temperature at 17.5 mg/kg, ip measured after 90 mins by thermometric method (reference value: -0.1 to 0.1 deg C); type: functional, organism-based; method in brief: as §1
[3] = biological target: T1, 5-hydroxytryptamine receptor 1A (Homo sapiens, UniProt P08908); experiment: Displacement of [3H]-8-OH-DPAT from recombinant human 5HT1A receptor expressed in CHO cell membranes measured after 60 mins by microbeta scintillation counting analysis
T1 sequence (P08908 whole entry): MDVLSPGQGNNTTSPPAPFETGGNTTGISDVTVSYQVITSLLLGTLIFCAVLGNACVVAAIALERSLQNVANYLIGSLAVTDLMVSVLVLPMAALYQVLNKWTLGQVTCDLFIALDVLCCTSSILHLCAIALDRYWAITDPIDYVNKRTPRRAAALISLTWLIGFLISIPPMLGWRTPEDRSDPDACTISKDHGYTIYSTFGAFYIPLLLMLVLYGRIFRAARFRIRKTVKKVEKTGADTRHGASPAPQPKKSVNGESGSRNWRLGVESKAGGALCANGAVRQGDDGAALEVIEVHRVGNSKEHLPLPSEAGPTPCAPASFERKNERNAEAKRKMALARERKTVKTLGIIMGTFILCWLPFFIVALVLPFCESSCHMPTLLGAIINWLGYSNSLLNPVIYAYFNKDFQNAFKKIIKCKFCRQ

[4] = biological target: Sodium-dependent serotonin transporter (Rattus norvegicus, UniProt P31652); experiment: Displacement of [3H]-citalopram from SERT in rat cortex tissue measured after 60 mins by microbeta scintillation counting analysis
Sodium-dependent serotonin transporter, sequence (P31652 whole entry): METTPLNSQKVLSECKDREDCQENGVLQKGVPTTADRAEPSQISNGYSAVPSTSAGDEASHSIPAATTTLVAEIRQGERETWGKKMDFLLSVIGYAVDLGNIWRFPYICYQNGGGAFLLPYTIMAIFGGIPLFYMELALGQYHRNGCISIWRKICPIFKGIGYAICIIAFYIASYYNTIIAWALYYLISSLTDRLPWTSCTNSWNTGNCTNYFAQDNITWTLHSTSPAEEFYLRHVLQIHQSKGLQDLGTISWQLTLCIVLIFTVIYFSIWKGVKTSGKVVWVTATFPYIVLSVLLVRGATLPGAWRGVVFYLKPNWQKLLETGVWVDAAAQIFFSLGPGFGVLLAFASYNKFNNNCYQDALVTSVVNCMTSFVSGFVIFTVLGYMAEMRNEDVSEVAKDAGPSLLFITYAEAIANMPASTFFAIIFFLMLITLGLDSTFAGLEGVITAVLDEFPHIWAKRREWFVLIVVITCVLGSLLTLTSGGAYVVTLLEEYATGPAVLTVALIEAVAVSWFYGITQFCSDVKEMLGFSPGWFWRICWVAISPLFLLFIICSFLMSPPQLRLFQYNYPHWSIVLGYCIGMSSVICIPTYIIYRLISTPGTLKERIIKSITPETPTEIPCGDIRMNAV
Method in brief: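 Rat cortex tissue suspension with 1.0 nM [3H]-citalopram in 50 mM Tris pH 7.7, 150 mM NaCl, 5 mM KCl. Incubated 60 min at 24 °C, in duplicate. GF/B filtration, scintillation counting. One-site fit, Ki via Cheng–Prusoff with in-house Kd.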

Mus musculus [5] = experiment: Induction of hypothermia in CD-1 mouse assessed as change in body temperature at 17.5 mg/kg, ip measured after 30 mins by thermometric method (Rvb <= 0.4 deg C); type: functional, organism-based; method in brief: as §1
[6] = Half life in human liver microsomes at 1 uM by LC-MS analysis; type: ADME, Microsome
Method in brief: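 Compound at 1 μM incubated at 37 °C with 1 mg/mL pooled human liver microsomes and 100 μM NADPH in 0.1 M potassium phosphate pH 7.4, after 5-min preincubation. Samples taken at 0, 5, 10, 15, 30 min and quenched in ice-cold acetonitrile with buspirone internal standard. No-NADPH controls were run. Parent measured by LC-ESI(+)-MS of [M+H+]; half-life reported.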

Mus musculus [7] = experiment: Induction of hypothermia in CD-1 mouse assessed as change in body temperature at 5 mg/kg, ip measured after 60 mins by thermometric method; type: functional, organism-based; method in brief: as §1
Mus musculus [8] = experiment: Induction of hypothermia in CD-1 mouse assessed as change in body temperature at 17.5 mg/kg, ip measured after 60 mins by thermometric method (reference value: 0.1 deg C); type: functional, organism-based; method in brief: as §1
Mus musculus [9] = experiment: Induction of hypothermia in CD-1 mouse assessed as change in body temperature at 20 mg/kg, ip measured after 30 mins by thermometric method; type: functional, organism-based; method in brief: as §1
Mus musculus [10] = experiment: Induction of hypothermia in CD-1 mouse assessed as change in body temperature at 5 mg/kg, ip measured after 30 mins by thermometric method; type: functional, organism-based; method in brief: as §1
[11] = biological target: 5-hydroxytryptamine receptor 2A (Homo sapiens, UniProt P28223); experiment: Displacement of [3H]-ketanserin from recombinant human 5HT2A receptor expressed in HEK293 cells measured after 1.5 hrs by microbeta scintillation counting analysis; type: cell-based
5-hydroxytryptamine receptor 2A, sequence (P28223 whole entry): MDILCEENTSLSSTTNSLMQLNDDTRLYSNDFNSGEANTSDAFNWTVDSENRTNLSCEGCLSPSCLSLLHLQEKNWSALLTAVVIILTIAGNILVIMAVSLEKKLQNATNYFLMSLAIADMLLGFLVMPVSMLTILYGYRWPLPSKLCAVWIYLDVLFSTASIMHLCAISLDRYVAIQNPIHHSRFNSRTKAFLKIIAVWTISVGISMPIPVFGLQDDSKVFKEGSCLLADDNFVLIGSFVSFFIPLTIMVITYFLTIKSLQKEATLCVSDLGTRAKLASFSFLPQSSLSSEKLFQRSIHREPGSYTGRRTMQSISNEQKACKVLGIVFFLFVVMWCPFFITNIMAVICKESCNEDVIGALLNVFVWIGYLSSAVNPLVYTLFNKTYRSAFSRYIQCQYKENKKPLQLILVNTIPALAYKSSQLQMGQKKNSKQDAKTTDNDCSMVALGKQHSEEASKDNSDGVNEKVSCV

Mus musculus [12] = experiment: Induction of hypothermia in CD-1 mouse assessed as change in body temperature at 20 mg/kg, ip measured after 60 mins by thermometric method; type: functional, organism-based; method in brief: as §1
Mus musculus [13] = experiment: Induction of hypothermia in CD-1 mouse assessed as change in body temperature at 15 mg/kg, ip measured after 60 mins by thermometric method (reference value: 0.1 deg C); type: functional, organism-based; method in brief: as §1
Mus musculus [14] = experiment: Induction of hypothermia in CD-1 mouse assessed as change in body temperature at 15 mg/kg, ip measured after 90 mins by thermometric method (reference value: -0.1 to 0.1 deg C); type: functional, organism-based; method in brief: as §1
Mus musculus [15] = experiment: Induction of hypothermia in CD-1 mouse assessed as change in body temperature at 5 mg/kg, ip measured after 120 mins by thermometric method; type: functional, organism-based; method in brief: as §1
[16] = biological target: 5-hydroxytryptamine receptor 7 (Homo sapiens, UniProt P34969); experiment: Displacement of [3H]-5-CT from recombinant human 5HT7 receptor expressed in HEK293 cells measured after 1 hr by microbeta scintillation counting analysis; type: cell-based
5-hydroxytryptamine receptor 7, sequence (P34969 whole entry): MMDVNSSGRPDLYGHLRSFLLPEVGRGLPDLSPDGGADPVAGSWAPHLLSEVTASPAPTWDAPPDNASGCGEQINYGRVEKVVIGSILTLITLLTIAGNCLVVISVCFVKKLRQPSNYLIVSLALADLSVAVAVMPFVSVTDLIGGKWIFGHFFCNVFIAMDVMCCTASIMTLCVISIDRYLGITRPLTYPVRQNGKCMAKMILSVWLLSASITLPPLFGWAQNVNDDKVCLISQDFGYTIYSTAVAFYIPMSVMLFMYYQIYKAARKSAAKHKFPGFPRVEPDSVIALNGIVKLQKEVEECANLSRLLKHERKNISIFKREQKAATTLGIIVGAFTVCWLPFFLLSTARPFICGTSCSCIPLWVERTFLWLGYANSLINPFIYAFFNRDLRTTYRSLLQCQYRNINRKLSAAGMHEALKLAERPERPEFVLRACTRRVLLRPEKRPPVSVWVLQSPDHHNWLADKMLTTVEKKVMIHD

D(2) dopamine receptor = D(2) dopamine receptor (Homo sapiens, UniProt P14416); experiment: Displacement of [3H]-raclopride from recombinant human D2 receptor expressed in HEK293 cells measured after 1 hr by microbeta scintillation counting analysis; type: cell-based
D(2) dopamine receptor, sequence (P14416 whole entry): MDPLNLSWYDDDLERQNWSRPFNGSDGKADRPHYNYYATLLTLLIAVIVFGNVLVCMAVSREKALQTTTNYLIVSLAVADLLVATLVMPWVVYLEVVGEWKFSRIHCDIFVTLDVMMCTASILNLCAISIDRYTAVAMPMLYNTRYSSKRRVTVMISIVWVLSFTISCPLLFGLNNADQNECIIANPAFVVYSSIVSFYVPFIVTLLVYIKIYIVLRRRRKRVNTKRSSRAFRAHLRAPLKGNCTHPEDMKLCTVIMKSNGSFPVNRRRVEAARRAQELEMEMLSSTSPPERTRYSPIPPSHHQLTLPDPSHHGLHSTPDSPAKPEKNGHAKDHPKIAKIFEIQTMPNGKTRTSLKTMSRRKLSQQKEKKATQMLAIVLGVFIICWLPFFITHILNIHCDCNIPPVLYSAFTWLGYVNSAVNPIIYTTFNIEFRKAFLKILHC

Mus musculus [17] = experiment: Induction of hypothermia in CD-1 mouse assessed as change in body temperature at 17.5 mg/kg, ip measured after 120 mins by thermometric method (reference value: -0.1 to 0.1 deg C); type: functional, organism-based; method in brief: as §1
Mus musculus [18] = experiment: Induction of hypothermia in CD-1 mouse assessed as change in body temperature at 15 mg/kg, ip measured after 30 mins by thermometric method (Rvb <= 0.4 deg C); type: functional, organism-based; method in brief: as §1
Mus musculus [19] = experiment: Induction of hypothermia in CD-1 mouse assessed as change in body temperature at 15 mg/kg, ip measured after 120 mins by thermometric method (reference value: -0.1 to 0.1 deg C); type: functional, organism-based; method in brief: as §1
[20] = biological target: 5-hydroxytryptamine receptor 6 (Homo sapiens, UniProt P50406); experiment: Displacement of [3H]-LSD from recombinant human 5HT6 receptor expressed in HEK293 cells measured after 1 hr by microbeta scintillation counting analysis; type: cell-based
5-hydroxytryptamine receptor 6, sequence (P50406 whole entry): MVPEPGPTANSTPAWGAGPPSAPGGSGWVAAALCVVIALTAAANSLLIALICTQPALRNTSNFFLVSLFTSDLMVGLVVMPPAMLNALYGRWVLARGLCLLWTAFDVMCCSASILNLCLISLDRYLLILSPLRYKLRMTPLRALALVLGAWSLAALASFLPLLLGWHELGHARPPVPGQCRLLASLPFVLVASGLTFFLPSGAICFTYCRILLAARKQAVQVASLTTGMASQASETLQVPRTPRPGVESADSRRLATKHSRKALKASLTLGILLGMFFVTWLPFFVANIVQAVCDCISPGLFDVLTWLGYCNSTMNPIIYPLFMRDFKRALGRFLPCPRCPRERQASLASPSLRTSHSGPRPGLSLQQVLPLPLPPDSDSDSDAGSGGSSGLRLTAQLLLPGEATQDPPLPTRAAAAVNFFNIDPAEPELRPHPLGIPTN

Mus musculus [21] = experiment: Induction of hypothermia in CD-1 mouse assessed as change in body temperature at 20 mg/kg, ip measured after 90 mins by thermometric method; type: functional, organism-based; method in brief: as §1
Mus musculus [22] = experiment: Induction of hypothermia in CD-1 mouse assessed as change in body temperature at 5 mg/kg, ip measured after 90 mins by thermometric method; type: functional, organism-based; method in brief: as §1

Q: What does the source list for `COc1ccc(-c2c(=O)n(CCCCN3CCCC(c4c[nH]c5ccc(OC)cc45)C3)c(=O)n3ccccc23)cc1` (stereo not drawn)?
A: deltaT (Mus musculus [1]): 0 °C; deltaT (Mus musculus [2]): -0.1 °C; Ki [3]: 62 nM; Ki [4]: 86 nM; deltaT (Mus musculus [5]): -0.6 °C; half-life at 1 µM [6]: 3.31 min; deltaT (Mus musculus [7]): 0.2 °C; deltaT (Mus musculus [8]): -0.2 °C; deltaT (Mus musculus [9]): -2.4 °C; deltaT (Mus musculus [10]): -0.2 °C; Ki [11]: 314 nM; deltaT (Mus musculus [12]): -1 °C; deltaT (Mus musculus [13]): 0.2 °C; deltaT (Mus musculus [14]): 0.3 °C; deltaT (Mus musculus [15]): -0.2 °C; Ki [16]: 958 nM; Ki (D(2) dopamine receptor): 11200 nM; deltaT (Mus musculus [17]): 0.1 °C; deltaT (Mus musculus [18]): -0.5 °C; deltaT (Mus musculus [19]): 0.2 °C; Ki [20]: 690 nM; deltaT (Mus musculus [21]): 0.1 °C; deltaT (Mus musculus [22]): 0.2 °C
